According to ChEMBL document CHEMBL4219101, “Discovery of 18β-glycyrrhetinic acid conjugated aminobenzothiazole derivatives as Hsp90-Cdc37 interaction disruptors that inhibit cell migration and reverse drug resistance” (Bioorg Med Chem, 2018):
Calls of active or inactive are those of the source. The rule behind the calls is not given here.

Legend:
A549 [1] = assay: Inhibition of HSP90/Cdc37 interaction in human A549 cells assessed as suppression cellular migration at 5 to 10 uM after 24 hrs by wound healing assay; assay type: cell-based
In short: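 Scratch wounds made in A549 monolayers, cells then exposed to 5 µM and 10 µM. Wound closure imaged by microscopy at 0 h and 24 h, magnification 200×.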

[2] = Antiproliferative activity against human NCI-460 cells after 48 hrs by MTT assay; assay type: functional, cell-based; conditions: NCI-460, 48 h
In short: (§1)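 Cells in log phase seeded at about 1.0 × 10^5 cells/mL in 96-well plates, left 12 h at 37 °C, 5% CO2. Compounds dissolved in DMSO, added at 2.5, 5, 10, 20 and 50 µM, 48 h exposure. Absorbance read at 570/630 nm dual wavelength. Survival expressed relative to negative control. IC50 by Bliss method (n = 5), tests done in triplicate.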

HepG2 = assay: Antiproliferative activity against human HepG2 cells after 48 hrs by MTT assay; assay type: functional, cell-based; conditions: HepG2, 48 h; in short: as §1
[3] = target: T1, Heat shock protein HSP90 (Homo sapiens) (UniProt P07900+P08238); assay: Inhibition of HSP90 in human A549 cells assessed as induction of HSP27 expression after 24 hrs by Western blot analysis; assay type: cell-based
In short: (§2)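 A549 cells exposed for 24 h, with geldanamycin as comparator. Whole-cell lysates separated by SDS-PAGE and immunoblotted for the named proteins. β-actin used as reference.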

A549 [4] = assay: Induction of apoptosis in human A549 cells assessed as viable cells at 10 uM after 24 hrs by Annexin-V FITC/propidium iodide staining based flow cytometry (reference value: 97.6%); conditions: A549, 24 h
A549 [5] = assay: Induction of apoptosis in human A549 cells assessed as necrotic cells at 5 uM after 24 hrs by Annexin-V FITC/propidium iodide staining based flow cytometry (reference value: 2.32%)
A549 [6] = assay: Cell cycle arrest in human A549 cells assessed as accumulation at G1 phase at 5 uM after 48 hrs by propidium iodide staining-based flow cytometry (reference value: 70.16%); assay type: functional
A549 [7] = assay: Induction of apoptosis in human A549 cells assessed as necrotic cells at 10 uM after 24 hrs by Annexin-V FITC/propidium iodide staining based flow cytometry (reference value: 2.32%)
A549 [8] = assay: Induction of apoptosis in human A549 cells assessed as upregulation of cleaved caspase-9 protein expression after 24 hrs by Western blot analysis; assay type: functional, cell-based
In short: (§3)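 A549 cells exposed to 5 and 10 µM for 24 h. Lysates cleared at 20000g, protein quantified by BCA and equal amounts run on 12% SDS-PAGE, then transferred to PVDF. Blocked in 5% skim milk in TBST. Probed overnight at 4 °C with antibodies to Bcl-2, Bax, caspase-9, caspase-3 and β-actin (loading reference). Chemiluminescent detection. Three independent experiments.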

A549 [9] = assay: Induction of apoptosis in human A549 cells assessed as upregulation of cleaved caspase-3 protein expression after 24 hrs by Western blot analysis; assay type: functional, cell-based; in short: as §3
A549 [10] = assay: Cell cycle arrest in human A549 cells assessed as accumulation at S phase at 10 uM after 48 hrs by propidium iodide staining-based flow cytometry (reference value: 19.62%); assay type: functional
HCT-116 = assay: Antiproliferative activity against human HCT116 cells after 48 hrs by MTT assay; assay type: functional, cell-based; conditions: HCT-116, 48 h; in short: as §1
A549 [11] = assay: Induction of apoptosis in human A549 cells assessed as viable cells at 5 uM after 24 hrs by Annexin-V FITC/propidium iodide staining based flow cytometry (reference value: 97.6%); conditions: A549, 24 h
A549 [12] = assay: Induction of apoptosis in human A549 cells assessed as downregulation of Bcl2 protein expression after 24 hrs by Western blot analysis; assay type: functional, cell-based; in short: as §3
[13] = target: T1, Heat shock protein HSP90 (Homo sapiens); assay: Inhibition of HSP90 in human A549 cells assessed as downregulation of phosphorylated akt expression after 24 hrs by Western blot analysis; assay type: cell-based; in short: as §2
A549 [14] = assay: Induction of apoptosis in human A549 cells assessed as increase in intracellular ROS levels after 24 hrs by FITC-DCF-DA-fluorescence based flow cytometry; assay type: functional, cell-based
In short: (§4)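 A549 cells exposed to 5 and 10 µM for 24 h, untreated cells as control. Collected, washed with ice-cold PBS and loaded with DCFH-DA in cell-free medium for 20 min at 37 °C in the dark, then washed. Fluorescence measured by flow cytometry at 485 nm excitation and 538 nm emission. Mean ± S.D. of three independent experiments.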

A549 [15] = assay: Induction of apoptosis in human A549 cells assessed as intracellular ROS levels at 5 uM after 24 hrs by FITC-DCF-DA-fluorescence based flow cytometry (reference value: 0.832%); assay type: functional; in short: as §4
A549 [16] = assay: Induction of apoptosis in human A549 cells assessed as upregulation of Bax protein expression after 24 hrs by Western blot analysis; assay type: functional, cell-based; in short: as §3
A549 [17] = assay: Cell cycle arrest in human A549 cells assessed as accumulation at G2 phase at 10 uM after 48 hrs by propidium iodide staining-based flow cytometry (reference value: 10.22%); assay type: functional
A549 [18] = assay: Cell cycle arrest in human A549 cells assessed as accumulation at G1 phase at 10 uM after 48 hrs by propidium iodide staining-based flow cytometry (reference value: 70.16%); assay type: functional
A549 [19] = assay: Induction of apoptosis in human A549 cells assessed as late apoptotic cells at 10 uM after 24 hrs by Annexin-V FITC/propidium iodide staining based flow cytometry (reference value: 0.030%)
[20] = target: T1, Heat shock protein HSP90 (Homo sapiens); assay: Inhibition of HSP90 in human A549 cells assessed as induction of HSP70 expression after 24 hrs by Western blot analysis; assay type: cell-based; in short: as §2
MCF7 = assay: Antiproliferative activity against human MCF7 cells after 48 hrs by MTT assay; assay type: functional, cell-based; conditions: MCF7, 48 h; in short: as §1
A549 [21] = assay: Inhibition of Hsp90/Cdc37 interaction in human A549 cells assessed as downregulation of Cdc37 in immunoprecipitated HSP90 complex at 5 to 10 uM after 24 hrs by Western blot analysis; assay type: cell-based
In short: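 A549 cells exposed to 5 and 10 µM for 24 h, geldanamycin 10 µM as comparator. Lysis in 20 mM Tris-HCl pH 7.4, 25 mM NaCl, 2 mM DTT, 20 mM Na2MoO4, 0.1% NP-40 and protease inhibitors. 500 µg protein immunoprecipitated overnight at 4 °C with anti-Hsp90 antibody, captured on protein G agarose, washed five times and boiled. Cdc37 and Hsp90 detected by Western blot, with input also blotted.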

A549 [22] = assay: Cell cycle arrest in human A549 cells assessed as accumulation at S phase after 48 hrs by propidium iodide staining-based flow cytometry; assay type: functional

For `CCOC(=O)[C@@]1(C)CC[C@]2(C)CC[C@]3(C)C(=CC(=O)[C@@H]4[C@@]5(C)CC[C@H](OC(=O)CCC(=O)Nc6nc7ccc(F)cc7s6)C(C)(C)[C@@H]5CC[C@]43C)[C@@H]2C1`, the inhibition (A549 [1]) was “Active”, the IC50 [2] was 7.41 µM and the IC50 (HepG2) was 10.6 µM. The inhibition [3] was “Dose-dependent effect”, the viability at 10 µM (A549 [4]) was 78.8% and the Activity (A549 [5]) was 2.18%. For the same compound, the Activity (A549 [6]) was 52.92%, the Activity (A549 [7]) was 1.15% and the Activity (A549 [8]) was “Dose-dependent effect”. The Activity (A549 [9]) was “Dose-dependent effect”, the Activity (A549 [10]) was 40.35% and the IC50 (HCT-116) was 7.97 µM. The viability at 5 µM (A549 [11]) was 85.5%, the Activity (A549 [12]) was “Dose-dependent effect” and the inhibition [13] was “Dose-dependent effect”. For the same compound, the Activity (A549 [14]) was “Dose-dependent effect”, the Activity (A549 [15]) was 13.6% and the Activity (A549 [16]) was “Dose-dependent effect”. It also gave an Activity (A549 [17]) of 12.51%, an Activity (A549 [18]) of 47.14% and an Activity (A549 [19]) of 6.07%. For the same compound, the inhibition [20] was “Dose-dependent effect”, the IC50 (MCF7) was 6.37 µM and the inhibition (A549 [21]) was “Active”. For the same compound, the Activity (A549 [22]) was “Dose-dependent effect”.
